Experimental data as given in paper PMC2912410 (Bioconjugate chemistry, 2010).
Entries after “also recorded” stand apart in the source; their conditions may differ.

Key:
human platelets = assay: ADP-induced aggregation of human washed platelets; type: cell-based; conditions: 1 μM, ADP 5 μM
Method in brief: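 Washed human platelets: donor blood spun 175×g, 15 min, 37 °C; platelet-rich plasma spun 1570×g, 15 min; pellet washed twice in Tyrode's (pH 7.3, 0.35% human serum albumin); resuspended 3×10^5/μL with 0.02 U/mL apyrase, kept at 37 °C. Extent measured as maximum curve height above baseline.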

hP2Y1 receptor = hP2Y1 receptor (Homo sapiens, UniProt P47900); assay: [125I]MRS2500 radioligand binding at hP2Y1 receptor in Sf9 insect cell membranes; conditions: for binding to the P2Y1 receptor (in words): [125I]MRS2500 binding; for fold weaker in binding than shortest homologue 20: comparison of Ki values
P2Y1 receptor = conditions: competitive antagonist of the P2Y1 receptor; cited from earlier work

hP2Y1 receptor, sequence (P47900 whole entry): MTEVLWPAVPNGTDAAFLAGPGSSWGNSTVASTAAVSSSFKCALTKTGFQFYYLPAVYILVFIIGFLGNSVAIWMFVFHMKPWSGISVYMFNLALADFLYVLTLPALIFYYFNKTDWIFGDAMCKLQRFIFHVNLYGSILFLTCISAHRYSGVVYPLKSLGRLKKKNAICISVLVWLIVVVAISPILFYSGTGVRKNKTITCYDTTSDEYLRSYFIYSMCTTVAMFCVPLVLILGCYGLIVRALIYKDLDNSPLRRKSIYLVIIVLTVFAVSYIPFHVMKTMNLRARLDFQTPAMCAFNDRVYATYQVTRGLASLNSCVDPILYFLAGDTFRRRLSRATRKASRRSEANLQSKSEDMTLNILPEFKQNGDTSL

For `CNc1nc(I)nc2c1ncn2[C@H]1C[C@H](OP(=O)(O)O)[C@]2(COP(=O)(O)O)C[C@H]12` [Compound 2, (1′R,2′S,4′S,5′S)-4-(2-iodo-6-methylamino-purin-9-yl)-1-[(phosphato)-methyl]-2-(phosphato)-bicyclo[3.1.0]hexane], the “inhibition of platelet aggregation (in words)” value (human platelets) was “completely inhibited aggregation”.
With `CNc1nc(C#CCCCC(=O)NCCNC(=O)CCCCCNC(=O)CCCCC2SCC3NC(=O)NC32)nc2c1ncn2[C@H]1C[C@H](OP(=O)(O)O)[C@]2(COP(=O)(O)O)C[C@H]12` (stereo partly drawn) [Compound 18, (1'R,2'S,4'S,5'S)-4-{2-[6-(6-Oxo-6-(2-(6-(5-(2-oxohexahydro-1H-thieno[3,4-d]imidazol-4-yl)pentanamido)hexanamido)ethylamino)hex-1-ynyl)]-6-methylaminopurin-9-yl}-1-[(phosphato)-methyl]-2-(phosphato)-bicyclo[3.1.0]hexane] the “binding to the P2Y1 receptor (in words)” value (hP2Y1 receptor) was “more potent in binding than the shorter analogue 17”.
In the case of `CNc1nc(C#CCCCCc2cn(CCNC(C)=O)nn2)nc2c1ncn2[C@H]1C[C@H](OP(=O)(O)O)[C@]2(COP(=O)(O)O)C[C@H]12` [Compound 22, (1'R,2'S,4'S,5'S)-4-{2-[(6-(2-Acetamidoethyl)-1H-1,2,3-triazol-4-yl)-hex-1-yn-1-yl]-6-methylaminopurin-9-yl}-1-[(phosphato)-methyl]-2-(phosphato)-bicyclo[3.1.0]hexane], the “fold weaker in binding than shortest homologue 20” value (hP2Y1 receptor) was 20 – 30 fold.
For `CNc1ncnc2c1ncn2[C@H]1C[C@H](OP(=O)(O)O)[C@@H](COP(=O)(O)O)O1` [Compound 1, N^6-methyl-2′-deoxyadenosine-3′,5′-bisphosphate], the Kb (P2Y1 receptor) is listed as 0.102 µM.
With “(1'R,2'S,4'S,5'S)-4-{2-[(6-(6-(4-(Fluorosulfonyl)phenethylamino)-6-oxohex-1-ynyl)]-6-methylaminopurin-9-yl}-1-[(phosphato)-methyl]-2-(phosphato)-bicyclo[3.1.0]hexane [Compound 19]” the “binding to the P2Y1 receptor (in words)” value (hP2Y1 receptor) was “not appreciably potent; also recorded: weak in binding”.
In the case of “(1'R,2'S,4'S,5'S)-4-{2-[(6-(6-Oxo-6-(2-(5-(2-oxohexahydro-1H-thieno[3,4-d]imidazol-4-yl)pentanamido)ethylamino)hex-1-ynyl)-1-propynyl]-6-methylaminopurin-9-yl}-1-[(phosphato)-methyl]-2-(phosphato)-bicyclo[3.1.0]hexane [Compound 17]”, the “binding to the P2Y1 receptor (in words)” value (hP2Y1 receptor) was “weak in binding”.
With `CNc1nc(C#CCCCCCc2cn(CCNC(C)=O)nn2)nc2c1ncn2[C@H]1C[C@H](OP(=O)(O)O)[C@]2(COP(=O)(O)O)C[C@H]12` [Compound 23, (1'R,2'S,4'S,5'S)-4-{2-[(7-(2-Acetamidoethyl)-1H-1,2,3-triazol-4-yl)-hept-1-yn-1-yl]-6-methylaminopurin-9-yl}-1-[(phosphato)-methyl]-2-(phosphato)-bicyclo[3.1.0]hexane] the “fold weaker in binding than shortest homologue 20” value (hP2Y1 receptor) was 20 – 30 fold.
